Drawing on paper PMC5543573 (Current Pharmaceutical Design, 2017), this text covers MIC90 and IC50 for 2 compounds.

Values after ≈ are worked out from the molar mass of the structure shown.

Data set [1] concerns Candida albicans (ATCC 24433). The data set is described as follows: Broth microdilution MIC90. The class given is cell-based. To be noted: ATCC24433, read-out: MIC90 Ca. In general terms: Dilution methods test growth across graded concentrations, often in twofold steps.
A further data set in a line: MTT cytotoxicity assay. To be noted: human. The class given is cell-based. An outline of the steps: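 Human CCD 841 CoN colon epithelial cells were grown in RPMI-1640 with 10% FBS, 1% penicillin/streptomycin, 1% L-glutamine and amphotericin B at 37 °C under 5% CO2. They were seeded at 5x10^3 cells/well, then treated 24 h later with test compound at 1.95–1000 µg/ml for 24 h. MTT solution (5 mg/mL) was added for 3 h at 37 °C, formazan dissolved in DMSO, and absorbance read at 540 nm. IC50 was obtained by regression of proliferation against concentration.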
(In general: Formazan colour is commonly taken as a measure of viable cells.)

For orientation: MIC90 means the lowest concentration that inhibits either 90% of growth or 90% of the strains tested, depending on the study. A word on the IC50: it is the concentration at which inhibition is half-maximal. Low readings indicate inhibition by little substance, high ones a need for much substance.

On to `CC(=O)N1CCN(c2ccc(OCC3COC(Cn4ccnc4)(c4ccc(Cl)cc4Cl)O3)cc2)CC1` (centres unmarked) [Ketoconazole], for which the MIC90 in data set [1] is 7.8 µg/mL (≈ 14.7 µM).

In “MTT cytotoxicity assay”, `O=C(N/N=C/c1ccc([N+](=O)[O-])o1)c1ccc(O)cc1` [Nifuroxazide] came in with a half-inhibitory concentration (IC50) at 24 h of 122 µg/mL (≈ 443 µM).
